The record followed here is ChEMBL document CHEMBL1152464, “Toluidine blue-mediated photodynamic effects on staphylococcal biofilms” (2008).

The structures appear in SMILES notation. Activity calls are given as the source filed them. The calls are words filed in the database; no cut-off is given here.

Experiment [1] relates to Staphylococcus epidermidis. The experiment is described as follows: Phototoxicity against Staphylococcus epidermidis 1457 grown as biofilms assessed as dead cells incubated at 40 uM for 30 mins followed by irradiation with 100 J/cm'2 laser light using SYTO9 staining by confocal laser scanning microscopy. Type of experiment: functional, organism-based. Put shortly: (§1)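 Biofilms were grown 16 h at 37°C on glass coverslips, plasma-coated for S. aureus, and treated with 40 μM TBO for 30 min in the dark, then left dark or irradiated at 640 nm to 100 or 200 J/cm². They were stained with SYTO9/propidium iodide (1 μl of each stock per 3 ml PBS) for 15 min at 22°C in the dark and imaged by confocal microscopy. Red = membrane-damaged/dead, green = viable.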

Experiment [2] concerns Staphylococcus epidermidis. Briefly: Phototoxicity against Staphylococcus epidermidis 1457 grown as biofilms assessed as decrease in survival incubated at 40 uM followed by irradiation with 1 to 200 J/cm2 laser light. In kind it is functional, organism-based. In short, it runs like this:
(§2)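 Biofilms were grown 16 h at 37°C in TSB + 0.25% glucose, with plasma-coated wells for S. aureus. They were then incubated with TBO (10–80 μM tested) in the dark for 30 min at 37°C and irradiated with a 640 nm diode laser, 1-cm spot, 42 mW/cm², at varied light doses. Cells were scraped, sonicated, serially diluted, and plated. Surviving fraction is CFU (TBO + light)/CFU (TBO alone). Duplicate biofilms, three experiments.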

Experiment [3] is described as follows: Ratio of phototoxicity against Staphylococcus aureus isolate LP grown as biofilms to phototoxicity against Staphylococcus epidermidis 1457. In kind it is functional. In short, it runs like this:
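Cell survival for each species was derived as CFU (TBO + light)/CFU (TBO alone) after biofilms were incubated with 40 μM TBO for 30 min in the dark and irradiated with a 640 nm diode laser at 42 mW/cm², compared at 25 J/cm². Unpaired two-sided t test.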

The subject of experiment [4] is Staphylococcus epidermidis. The experiment is described as follows: Phototoxicity against Staphylococcus epidermidis 1457 grown as biofilms assessed as reduction in adherent bacterial count incubated at 40 uM for 30 mins followed by irradiation with 100 J/cm'2 laser light by scanning electron microscopy. Type of experiment: functional, organism-based. In short, it runs like this: (§3)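 Biofilms were grown on Thermanox coverslips in TSB, precoated with 20% human plasma for S. aureus, and incubated with 40 μM TBO for 30 min in the dark, either unirradiated or irradiated at 100 J/cm². They were washed, fixed in 2.5% glutaraldehyde/0.1 M cacodylate pH 7.2 for 1 h at 4°C, ethanol-dehydrated, critical-point dried, and gold-coated. SEM was at ×1,000.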

The test system of experiment [5] is Staphylococcus aureus. The experiment is described as follows: Phototoxicity against Staphylococcus aureus isolate LP grown as biofilms incubated at > 40 uM followed by irradiation with 1 to 200 J/cm2 laser light. Type of experiment: functional, organism-based. Put shortly: as §2
Experiment [6] has as its system Staphylococcus aureus. Briefly: Phototoxicity against Staphylococcus aureus isolate LP grown as biofilms assessed as reduction in adherent bacterial count incubated at 40 uM for 30 mins followed by irradiation with 100 J/cm'2 laser light by scanning electron microscopy. In kind it is functional, organism-based. Put shortly:
as §3

Experiment [7] concerns Staphylococcus epidermidis. The experiment is described as follows: Phototoxicity against Staphylococcus epidermidis 1457 grown as biofilms assessed as reduction in adherent bacterial count incubated at 40 uM for 30 mins followed by irradiation with 100 J/cm'2 laser light by scanning electron microscopy in presence of TEDTA pretreated for 1 hr. Type of experiment: functional, organism-based. Put shortly: (§4)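 Thermanox coverslip biofilms (plasma-precoated for S. aureus) were pretreated with 20 mM TEDTA for 1 h, given 40 μM TBO for 30 min in the dark, and irradiated at 100 J/cm². They were then fixed in glutaraldehyde/cacodylate, dehydrated in graded ethanol, critical-point dried, gold-coated, and imaged by SEM at ×1,000.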

Experiment [8] concerns Staphylococcus aureus. Briefly: Phototoxicity against Staphylococcus aureus isolate LP grown as biofilms assessed as decrease in survival incubated at 40 uM followed by irradiation with 1 to 200J/cm2 laser light. In kind it is functional, organism-based. In short, it runs like this:
as §2

The test system of experiment [9] is Staphylococcus aureus. The experiment is described as follows: Antimicrobial activity against Staphylococcus aureus isolate LP grown as biofilms at 40 uM incubated in dark for 30 mins. In kind it is functional, organism-based. Put shortly:
(§5)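 Biofilms grown 16 h at 37°C in polystyrene wells from overnight TSB cultures diluted in TSB + 0.25% glucose (S. epidermidis 1:200, S. aureus 1:50, S. aureus wells precoated with 20% human plasma). TBO in PBS added, kept dark 30 min at 37°C, no light. Biofilms scraped, sonicated, vortexed, and plated on TSB agar. CFU counted after 24 h at 37°C in the dark and compared with PBS-only controls.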

Experiment [10] has as its system Staphylococcus aureus. The experiment is described as follows: Phototoxicity against Staphylococcus aureus isolate LP grown as biofilms assessed as appearance of large cellular aggregates surrounded by extracellular matrix incubated at 40 uM for 30 mins in dark by scanning electron microscopy. Type of experiment: functional, organism-based. Put shortly:
as §3

Experiment [11] deals with Staphylococcus epidermidis. The experiment is described as follows: Phototoxicity against Staphylococcus epidermidis 1457 grown as biofilms assessed as dead cells incubated at 40 uM for 30 mins followed by irradiation with 200 J/cm'2 laser light using propidium iodide staining by confocal laser scanning microscopy. Type of experiment: functional, organism-based. In short, it runs like this:
as §1

The subject of experiment [12] is Staphylococcus epidermidis. Briefly: Phototoxicity against Staphylococcus epidermidis 1457 grown as biofilms assessed as dead cells incubated at 40 uM for 30 mins in dark using SYTO9 staining by confocal laser scanning microscopy in presence of TEDTA pretreated for 1 hr. Type of experiment: functional, organism-based. Put shortly: (§6)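 Coverslip biofilms (plasma-coated for S. aureus) were pretreated with 20 mM TEDTA for 1 h and exposed to 40 μM TBO for 30 min in the dark. They were stained with SYTO9 plus propidium iodide for 15 min at 22°C in the dark and examined by confocal laser scanning microscopy for red (dead) versus green (viable) cells.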

Experiment [13] deals with Staphylococcus aureus. The experiment is described as follows: Phototoxicity against Staphylococcus aureus isolate LP grown as biofilms assessed as dead cells incubated at 40 uM for 30 mins in dark using SYTO9 staining by confocal laser scanning microscopy. Type of experiment: functional, organism-based. Put shortly: as §1
Experiment [14] deals with Staphylococcus epidermidis. The experiment is described as follows: Phototoxicity against Staphylococcus epidermidis 1457 grown as biofilms assessed as log reduction in survival fraction incubated at 40 uM for 30 mins followed by irradiation with 100 J/cm'2 laser light in presence of TEDTA pretreated for 1 hr. Type of experiment: functional. In short, it runs like this:
(§7)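 Biofilms were pretreated with 20 mM TEDTA in PBS for 1 h. They were then given 40 μM TBO, 30 min in the dark at 37°C, and 640 nm laser at 42 mW/cm² to 100 J/cm². Colony counts were made after scraping, sonication, and plating. Controls: TEDTA+TBO without light, TEDTA alone, and untreated. Survival was compared with TBO + light without TEDTA using an unpaired two-sided t test.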

For experiment [15], the system named is Staphylococcus aureus. The experiment is described as follows: Phototoxicity against Staphylococcus aureus isolate LP grown as biofilms assessed as reduction in adherent bacterial count incubated at 40 uM for 30 mins followed by irradiation with 100 J/cm'2 laser light by scanning electron microscopy in presence of TEDTA pretreated for 1 hr. Type of experiment: functional, organism-based. Put shortly: as §4

In experiment [16] the test system is Staphylococcus aureus. Briefly: Phototoxicity against Staphylococcus aureus isolate LP grown as biofilms assessed as dead cells incubated at 40 uM for 30 mins in dark using SYTO9 staining by confocal laser scanning microscopy in presence of TEDTA pretreated for 1 hr. Type of experiment: functional, organism-based. Put shortly:
as §6

Experiment [17] deals with Staphylococcus epidermidis. Briefly: Phototoxicity against Staphylococcus epidermidis 1457 grown as biofilms assessed as appearance of large cellular aggregates surrounded by extracellular matrix incubated at 40 uM for 30 mins in dark by scanning electron microscopy. Type of experiment: functional, organism-based. Put shortly: as §3
Experiment [18] relates to Staphylococcus epidermidis. The experiment is described as follows: Phototoxicity against Staphylococcus epidermidis 1457 grown as biofilms assessed as dead cells incubated at 40 uM for 30 mins in dark using SYTO9 staining by confocal laser scanning microscopy. In kind it is functional, organism-based. Put shortly: as §1
For experiment [19], the system named is Staphylococcus aureus. Briefly: Phototoxicity against Staphylococcus aureus isolate LP grown as biofilms assessed as dead cells incubated at 40 uM for 30 mins followed by irradiation with 200 J/cm'2 laser light using propidium iodide staining by confocal laser scanning microscopy. Type of experiment: functional, organism-based. Put shortly:
as §1

Experiment [20] deals with Staphylococcus epidermidis. The experiment is described as follows: Phototoxicity against Staphylococcus epidermidis 1457 grown as biofilms incubated at > 40 uM followed by irradiation with 1 to 200 J/cm2 laser light. In kind it is functional, organism-based. Put shortly:
as §2

Experiment [21] deals with Staphylococcus aureus. Briefly: Increase in phototoxicity against Staphylococcus aureus isolate LP grown as biofilms incubated at 40 uM for 30 mins followed by irradiation with 100 J/cm'2 laser light in presence of TEDTA pretreated for 1 hr. In kind it is functional, organism-based. In short, it runs like this: as §7
Experiment [22] concerns Staphylococcus epidermidis. The experiment is described as follows: Antimicrobial activity against Staphylococcus epidermidis 1457 grown as biofilms at 40 uM incubated in dark for 30 mins. In kind it is functional, organism-based. In short, it runs like this:
as §5

In experiment [23] the test system is Staphylococcus aureus. The experiment is described as follows: Phototoxicity against Staphylococcus aureus isolate LP grown as biofilms assessed as dead cells incubated at 40 uM for 30 mins followed by irradiation with 100 J/cm'2 laser light using SYTO9 staining by confocal laser scanning microscopy. In kind it is functional, organism-based. Put shortly:
as §1

Consider `Cc1cc2nc3ccc(N(C)C)cc3[s+]c2cc1N.[Cl-]` [TOLONIUM CHLORIDE], for which the outcome in experiment [1], in [9], in experiment [13], in [18], in experiment [21] and in experiment [22] was inactive. The result in [23] was inactive. In addition, the outcome in experiment [2], in [4], in experiment [5], in experiment [6], in [7] and in [8] was Active. In addition, the outcome in experiment [10], in experiment [11], in experiment [12], in experiment [15], in [16] and in experiment [17] was Active. Also, the result in [19] and in experiment [20] was Active. The Ratio in [3] was 10. Besides, in experiment [14], the Activity came to 1.
